# Results collected from several papers.
# Protocols differ between the studies behind these lines.
# Cell line: PC-3
# Effect on: cell growth or viability
SMILES,test,conditions,IC50
COc1cc2ncnc(Nc3ccc(F)c(Cl)c3)c2cc1NC(=O)N/N=C/CN1CCOCC1,MTT,72 h,3300 nM
CCOC(=O)c1[nH]cc2c1NC1=C(C(=O)CCC1)[C@H]2c1cccc(Oc2nc3ccccc3[nH]2)c1,ATP luminescence,72 h,> 10000 nM
CCN(CC)C/C=N/NC(=O)Nc1cc2c(Nc3ccc(F)c(Cl)c3)ncnc2cc1O[C@H]1CCOC1,MTT,72 h,580 nM
COc1c(C)cnc(COc2ccc(NC(=O)Nc3cc(F)cc(F)c3)cc2)c1C,MTT,72 h,57600 nM
Cc1cc(C)cc(COc2cc3c(cc2OCc2cc(C)cc(C)c2)[C@H]2C[C@](O)(Cc4cn(CC5CCCCC5)nn4)C[C@H](C)N2CC3)c1,MTT,,384 nM
C[C@H]1[C@@H](O)O[C@@H]2O[C@@]3(C)CC[C@H]4[C@H](C)CC[C@@H]1[C@@]24OO3,CCK-8,48 h,> 50000 nM
Cc1cc(C)cc(COc2cc3c(cc2OCc2cc(C)cc(C)c2)[C@@H]2C[C@@](O)(Cc4cn(Cc5ccc(S(C)(=O)=O)cc5)nn4)C[C@@H](C)N2CC3)c1,MTT,,230 nM
NCc1cc2c(-c3ccccc3)n[nH]c2c(Nc2ccccc2)n1,MTS,48 h,1600 nM
COc1ccc(Cn2cc(C[C@@]3(O)C[C@@H]4c5cc(OCc6cc(C)cc(C)c6)c(OCc6cc(C)cc(C)c6)cc5CCN4[C@@H](C)C3)nn2)cc1,MTT,,866 nM
COc1cc2ncnc(Nc3ccc(F)c(Cl)c3)c2cc1NC(=O)N/N=C/CN1CCCC1,MTT,72 h,2550 nM
Cc1cc(C)cc(COc2cc3c(cc2OCc2cc(C)cc(C)c2)[C@H]2C[C@](O)(Cc4cn(Cc5ccc6ccccc6c5)nn4)C[C@H](C)N2CC3)c1,MTT,,264 nM
COc1cc2ncnc(Nc3ccc(F)c(Cl)c3)c2cc1NC(=O)N/N=C/c1cccn1CCCN1CCN(C)CC1,MTT,72 h,660 nM
COc1ccc(/C=C/c2cc(C)no2)cc1OC,MTT,72 h,> 100000 nM
O=C(/C=C/c1ccc2ncn(Cc3ccccc3)c(=O)c2c1)NO,SRB,48 h,1540 nM
COc1ccnc(COc2ccc(NC(=O)Nc3ccc(F)cc3)cc2)c1OC,MTT,72 h,50100 nM
COc1cc2ncnc(Nc3ccc(F)c(Cl)c3)c2cc1NC(=O)N/N=C/CN1CCCCC1,MTT,72 h,5760 nM
COc1ccnc(COc2ccc(NC(=O)Nc3cccc(C(F)(F)F)c3)cc2)c1OC,MTT,72 h,75000 nM
Cc1cc(C)cc(COc2cc3c(cc2OCc2cc(C)cc(C)c2)[C@H]2C[C@](O)(Cc4cn(-c5ccccc5)nn4)C[C@H](C)N2CC3)c1,MTT,,264 nM
COc1ccc(NC(=O)Nc2ccc(OCc3ncc(C)c(OC)c3C)cc2)cc1,MTT,72 h,> 100000 nM
COc1cc2ncnc(Nc3ccc(F)c(Cl)c3)c2cc1NC(=O)N/N=C/c1cccn1CCN1CCN(C)CC1,MTT,72 h,2080 nM
